# Screening results deposited in PubChem BioAssay by several laboratories.
# G6PDH counter: inhibits Leuconostoc G6PDH, flagging false hits in G6PDH-based assays; Purified L. mesenteroides G6PDH, diaphorase/resazurin coupled fluorescence, 45 min; inhibition, % at 5 µM; hit rate 0.12% among 200,000; AID 1020; in the data active = inhibition above about 50%
# Diaphorase act: activates diaphorase or chemically reduces, flagging diaphorase assay artifacts; hit rate 0.005% among 190,000; activation factor at 20 µM; Diaphorase/resazurin coupled assay, resorufin fluorescence, 16 min; stronger effect = higher value; 1 = vehicle wells, 0 = NADH-free wells; AID 1229;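 active = diaphorase activity raised at least twofold by the compound at 20 µM; inactive = activation factor below 2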
#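 Test system: Clostridium kluyveri diaphorase, purified enzyme; input: enzyme 0.07 U/mL final; buffer or medium: 50 mM HEPES pH 7.4 with 4.542 mM MgCl2, 0.005% Tween 20; also added: 0.114 mM NADH and 0.1 mM resazurin, final amounts; schedule: 16 min enzyme reaction, ambient temperature; technique: fluorescence of resorufin, 544 nm excitation, 590 nm emission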
# Diaph inh CS: inhibits diaphorase or chemically oxidizes, flagging diaphorase assay artifacts. hit rate 0.69% among 190,000. diaphorase resazurin-to-resorufin fluorescence, NADH, 16 min; bacterial (C. kluyveri) enzyme, not human. inhibition, % at 20 µM;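 active = primary screen inhibition at 20 µM above a set limit, cut at about 50% in these data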
#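 Assay system: diaphorase enzyme from Clostridium kluyveri; Input: enzyme working solution with 0.14 U/mL diaphorase; Timing: 16 min at room temperature; Technique: resorufin fluorescence, excitation 544 nm, emission 590 nm; Benchmarks: positive control minus NADH, DMSO neutral control.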
# PfG6PD inh: PfG6PD (Plasmodium falciparum) enzyme inhibition; hit rate 0.78% among 350,000; inhibition, % at 20 µM; PfGluPho enzyme, NADPH resazurin-diaphorase fluorescence;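 active = inhibition reaching at least a set limit at 20 µM in the primary screen, cut at about 59% in these data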
# HKDC1 inh: blocks human hexokinase HKDC1 activity; hit rate 0.16% among 340,000; inhibition, % at 20 µM; recombinant HKDC1, G6PDH/diaphorase resazurin coupled fluorescence;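 active = inhibition above about 35% when tested at 20 µM, limit read from the data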
# Target sequence (Q2TB90 whole entry, looked up): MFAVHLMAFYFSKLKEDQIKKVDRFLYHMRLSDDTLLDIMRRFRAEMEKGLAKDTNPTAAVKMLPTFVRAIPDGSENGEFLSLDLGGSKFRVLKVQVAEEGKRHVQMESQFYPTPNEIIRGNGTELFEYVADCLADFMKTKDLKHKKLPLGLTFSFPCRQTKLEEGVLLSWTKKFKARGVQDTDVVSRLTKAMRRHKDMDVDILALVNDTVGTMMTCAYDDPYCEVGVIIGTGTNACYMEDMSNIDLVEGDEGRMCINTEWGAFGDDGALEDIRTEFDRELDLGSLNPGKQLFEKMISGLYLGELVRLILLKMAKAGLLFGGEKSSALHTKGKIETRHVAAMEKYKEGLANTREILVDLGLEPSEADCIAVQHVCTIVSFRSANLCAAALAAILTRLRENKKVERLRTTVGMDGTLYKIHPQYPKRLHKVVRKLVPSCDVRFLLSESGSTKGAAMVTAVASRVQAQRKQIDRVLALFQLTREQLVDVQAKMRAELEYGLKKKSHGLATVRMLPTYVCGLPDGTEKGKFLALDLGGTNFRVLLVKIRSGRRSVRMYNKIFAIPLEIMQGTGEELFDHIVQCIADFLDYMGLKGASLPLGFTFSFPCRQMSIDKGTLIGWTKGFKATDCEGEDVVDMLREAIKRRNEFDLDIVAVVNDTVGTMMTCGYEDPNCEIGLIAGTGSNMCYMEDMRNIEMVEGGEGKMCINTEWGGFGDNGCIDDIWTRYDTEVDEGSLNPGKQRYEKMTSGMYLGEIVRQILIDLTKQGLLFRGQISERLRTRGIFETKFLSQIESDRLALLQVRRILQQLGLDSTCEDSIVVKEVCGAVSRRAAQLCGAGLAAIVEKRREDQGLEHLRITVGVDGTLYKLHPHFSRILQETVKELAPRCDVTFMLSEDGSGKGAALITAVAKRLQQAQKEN
#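 test system = in-house recombinant HK5 (HKDC1) enzyme | amount = HKDC1 at 5 µg/mL | control set = DMSO-enzyme wells negative, buffer-substituted wells positive | compound = one dose of 20 µM, 1% DMSO | schedule = reaction time 90 min, room temperature, protected from light | technique = resorufin fluorescence at 613 nm | reagent = glucose with 1 mM ATP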
# TbHK1 inh: blocks Trypanosoma brucei hexokinase 1 activity | recombinant TbHK1, G6PDH-coupled NADH A340 | inhibition, % at 10 µM | hit rate 0.11% among 220,000;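 active = inhibition of 50% or more in the single-dose primary screen; inactive = inhibition below 50%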
# Numbers stand for hits; . = inactive; / = no result given. This is a sample that favours compounds with a hit; in the whole collection about 1.3% have one here.
SMILES,G6PDH counter,Diaphorase act,Diaph inh CS,PfG6PD inh,HKDC1 inh,TbHK1 inh
O=C(CCC(=O)N1CCN(S(=O)(=O)c2ccccc2Cl)CC1)c1ccccc1,/,/,/,.,.,/
CC1=CC(C)(C)NC(=S)N1c1cccc2ccccc12,.,.,.,.,.,.
N#Cc1c(NCc2ccccc2)ccnc1Cl,/,/,/,.,.,/
O=C(CNc1ccc2ccccc2c1)N/N=C/c1ccc(C(=O)O)cc1,.,.,59.4,.,.,.
Cc1ccc(-n2nnnc2Sc2ccc(S(=O)(=O)NCCN(C)C)cc2[N+](=O)[O-])cc1,.,.,53.1,.,.,.
CC(C)C[C@H](NC(=O)c1[nH]cnc1C(=O)N[C@@H](C)c1ccccc1)C(=O)OCc1ccccc1,/,/,/,.,.,.
COc1ccc(-c2cc(C(=O)N(C)Cc3ccc(F)cc3)c3ccccc3n2)cc1OC,/,/,/,.,.,/
Cc1ccc(NC(=O)CSc2ncccn2)cc1S(=O)(=O)N1CCCCC1,/,/,/,.,.,/
CCCn1c(N)c(C(=O)CSc2nnc(Cc3cccs3)n2C2CC2)c(=O)n(C)c1=O,/,/,/,.,.,/
Nc1nc2c(s1)CCc1c-2cnn1-c1ccccc1,62,.,66,98,.,.
COc1ccc(CCNC(=O)C2CC(=O)N(c3ccc(C)cc3)C2)cc1OC (stereo not given),/,/,/,.,.,/
N#Cc1c(NC(=O)CSc2ncnc3sccc23)oc(-c2ccco2)c1-c1ccco1,.,.,60,.,.,.
CN1CCN(C2=C(Cl)C(=O)C(c3cnc(N4CCCCC4)s3)=C(Cl)C2=O)CC1,51.3,.,64.1,91.1,54.6,.
O=[N+]([O-])c1c(NCCO)cc(N2CCCCC2)c2nonc12,.,.,52,.,.,.
COc1ccc(N2CSC3=C(C#N)C(c4cccs4)CC(=O)N3C2)cc1 (stereo not given),.,.,53,.,.,.
CCCN1CCCc2cc(CN)ccc21,53.8,.,.,66.1,.,.
O=C(c1ccccc1)c1ccc2nc(-c3ccco3)c(-c3ccco3)nc2c1,.,.,74.2,.,.,.
CN(Cc1nc(-c2cccs2)no1)CC1(N2CCOCC2)CCCCC1,.,.,74,.,.,.
O=C(NC1CCCC1)c1ccc2nc(-c3ccco3)c(-c3ccco3)nc2c1,.,.,80.4,.,.,.
COc1cc(-c2nnc(SCc3cc(=O)oc4cc(O)c(O)cc34)o2)cc(OC)c1OC,.,.,67.1,.,.,.
COc1ccc(OCc2nc3c4cc(OC)c(OC)cc4nc(=S)n3[nH]2)cc1,.,.,91.7,.,.,.
Cc1ccc(/C=N/n2cc(-c3ccccc3)[nH]c2=S)s1,.,.,.,.,.,.
Cc1cc(C(=O)CSc2n[nH]c(-c3ccccc3F)n2)c(C)n1Cc1cccs1,.,.,50.3,.,.,.
C#CCOCCOCCOCCNc1nc(N2CCN(C(=O)[C@H](CCCCN)n3cc([C@@H](N)C(C)CC)nn3)CC2)nc(N2CCN(C(=O)[C@H](Cc3cc4ccccc4[nH]3)n3cc([C@@H](N)CC(C)C)nn3)CC2)n1 (stereo not given in full),.,.,.,60,.,.
Cc1ccc(-c2csc3nc[nH]c(=S)c23)cc1C,.,.,58.9,.,.,.
SMILES,G6PDH counter,Diaphorase act,Diaph inh CS,PfG6PD inh,HKDC1 inh,TbHK1 inh
CCOc1c(Cl)cc(CNc2ccc(N3CCCC3)cc2)cc1OC,.,.,74.4,.,.,.
CC1Cc2ccccc2N1CC(=O)Nc1ccc(N2CCOCC2)cc1 (stereo not given),.,.,.,.,.,.
O=C(CN1CCN(Cc2ccccc2)CC1)Nc1cccc(Cl)c1Cl,/,/,/,.,/,/
NC1=CC(=O)c2cccc3cccc1c23,.,.,63.0,/,/,.
COc1cc(/C=C/C(O)=C/C(=O)/C=C/c2ccc(O)cc2)ccc1O,/,/,/,.,.,/
C[C@@H]1c2ccccc2N2C[C@H](Cc3ccc(C(=O)c4ccccc4)cc3)C[C@@H]12,/,/,/,.,/,/
Oc1ccc(Cl)cc1C=Nc1ccc2c3c(cccc13)CC2,.,.,60.2,.,.,.
COc1ccc(-c2csc3nc[nH]c(=O)c23)cc1OC,/,/,/,.,.,/
CCOC(=O)c1ccccc1-c1csc(N)n1,.,.,81,.,.,.
O=C(CCC(=O)N/N=C/c1ccccc1O)NCc1ccccc1,.,.,.,.,.,.
COc1ccc(CCNC(=O)COC(=O)CNS(=O)(=O)c2ccc(SC)c([N+](=O)[O-])c2)cc1,/,/,/,.,.,/
Oc1ccc(/C=N/Nc2cc(N3CCCC3)nc(N3CCCC3)n2)cc1O,.,.,62,.,.,.
COc1cc(/C=N/NC(=O)c2cc3ccccc3cc2O)ccc1OCCN1CCCCC1,.,.,89.3,.,.,.
CCOC(=O)c1c(C)[nH]c(C)c1S(=O)(=O)N(C)CC(=O)Nc1ccccc1,/,/,/,.,.,/
CC1CCN(CCCn2c(=S)[nH]c3c(sc4ccc([N+](=O)[O-])cc43)c2=O)CC1,.,.,.,.,.,.
CCOc1ccc(Br)cc1S(=O)(=O)NC1CCCC1,/,/,/,.,.,/
CC1OC(Oc2c(-c3cc(O)c(O)c(O)c3)oc3cc(O)cc(O)c3c2=O)C(O)C(O)C1O (stereo not given),/,/,/,.,.,.
Cc1cc(/C=C\c2ccc3cc(N(C)C)ccc3[n+]2C)c(C)n1-c1ccccc1,/,/,/,.,36.7,/
CC(C)N(C(=O)Nc1ccc2nccnc2c1)C(C)C,.,.,65.0,.,.,.
CC(SCc1ccccc1)C(=O)N/N=C/c1ccc2c(c1)OCO2 (stereo not given),.,.,.,.,.,.
O=C(O)C1OC(Oc2c(-c3ccc(O)c(O)c3)oc3cc(O)cc(O)c3c2=O)C(O)C(O)C1O (stereo not given),.,.,54.7,.,.,.
O=c1c2sc3ccccc3c2[nH]c(=S)n1CCN1CCOCC1,.,.,55.6,.,.,.
COc1cc2c(cc1NC(=O)C(C)Sc1ccc(C)cc1)oc1ccccc12 (stereo not given),.,.,75.9,.,.,.
O=C(O)CCCn1c(=S)[nH]c2c(sc3ccc([N+](=O)[O-])cc32)c1=O,.,.,83.5,.,.,.
O=C1Nc2ccccc2C1Cc1ccccc1 (stereo not given),/,/,/,.,.,.
SMILES,G6PDH counter,Diaphorase act,Diaph inh CS,PfG6PD inh,HKDC1 inh,TbHK1 inh
CC(C)CC(=O)N1CCN(S(=O)(=O)c2ccc3ccccc3c2)CC1,.,.,.,.,.,.
O=C(CN1CCN(C(C(=O)Nc2ccc(F)cc2)c2ccccc2)CC1)NC1CC1 (stereo not given),/,/,/,.,.,/
Cc1[nH]c2ccccc2c1C(C#N)(C#N)C1C(=O)c2ccccc2C1=O,/,/,/,122.1,57.1,.
COc1ccc(NC(=O)CN2C(=O)NC(C)(c3ccccc3)C2=O)cc1Cl (stereo not given),/,/,/,.,.,/
COc1cc(CN2CCC(C(=O)N3CCCC(C)C3)CC2)cc(OC)c1O (stereo not given),52.8,.,.,.,.,.
CCn1c(SCC(=O)Nc2cccc(NC(C)=O)c2)nnc1-c1ccco1,/,/,/,.,.,/
Nc1ncc(Br)cc1N=Cc1ccccc1,.,.,.,88.6,.,.
Cc1ccc(S(=O)(=O)N2CCOCC2)cc1NC(=O)CSc1ccc(Cl)cc1,/,/,/,.,.,/
COc1ccc(OCCC(=O)OCC(=O)Nc2cccc(S(=O)(=O)N3CCCCC3)c2)cc1,/,/,/,.,.,/
CC(C)COc1ccc(C(=O)Nc2sc3c(c2C(=O)O)CC(C)(C)OC3)cc1,.,.,.,.,.,.
